Results from ChEMBL document CHEMBL1817630, “Stereostructure-based differences in the interactions of cardiotoxic local anesthetics with cholesterol-containing biomimetic membranes” (Bioorg Med Chem, 2011).
The source made the active and inactive calls. The rule behind the calls is not given here.

What was measured:
[1] = system: Lipid bilayer; assay: Binding affinity to DPH-labeled liposomal membrane without cholesterol assessed as increase in membrane fluidity by measuring decrease in DPH fluorescence polarization after 5 mins by spectrofluorometry
Outline: (§1)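 Fresh DPH-labeled liposomes (ethanol injection into HEPES pH 7.4 with NaCl/KCl) contained 0–45 mol% cholesterol, with the remaining lipids POPC/POPE/CL/POPS/POPI/SM at 25:16:10:3:3:3. Enantiomer pairs were tested on the same day. Each was given at 200 uM final with DMSO at 0.5% v/v, and vehicle controls matched. After 5 min at 37 °C, DPH fluorescence polarization was measured. Values are % polarization change relative to control, mean ± SEM, n=7.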

[2] = organism: Canis familiaris; assay: Cardiotoxicity in dog assessed as free plasma concentration causing cardiovascular collapse measured after 20 mins; format: toxicity, organism-based, Canis lupus familiaris
[3] = organism: Canis familiaris; assay: Cardiotoxicity in dog assessed as total plasma concentration causing cardiovascular collapse measured after 20 mins; format: toxicity, organism-based, Canis lupus familiaris
[4] = system: Lipid bilayer; assay: Binding affinity to DPH-labeled liposomal membrane containing 40 mol% cholesterol assessed as increase in membrane fluidity by measuring decrease in DPH fluorescence polarization at 200 uM after 5 mins by spectrofluorometry; outline: as §1
[5] = system: Lipid bilayer; assay: Binding affinity to DPH-labeled liposomal membrane containing 20 mol% cardiolipin 40 mol% cholesterol assessed as increase in membrane fluidity by measuring decrease in DPH fluorescence polarization at 200 uM after 5 mins by spectrofluorometry
Outline: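 DPH-labeled liposomes made by ethanol injection (10 mM total lipid, 50 uM DPH in the injected stock) into 10 mM HEPES pH 7.4 with 125 mM NaCl and 25 mM KCl. Membranes held 0 or 20 mol% cardiolipin, with or without 40 mol% cholesterol, and POPC/POPE/POPS/POPI/SM at 25:16:3:3:3. Drug was added at 200 uM final in 0.5% DMSO, incubated 37 °C for 5 min, and DPH polarization read. Results are % change vs DMSO control, mean ± SEM, n=7.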

[6] = system: Lipid bilayer; assay: Increase in membrane fluidity in DPH-labeled liposomal membrane containing 40 mol% cholesterol assessed as change in DPH fluorescence polarization at 200 uM after 5 mins by spectrofluorometry relative to control; format: cell membranes; outline: as §1
[7] = system: Lipid bilayer; assay: Increase in membrane fluidity in DPH-labeled liposomal membrane containing 20 mol% cardiolipin 40 mol% cholesterol assessed as change in DPH fluorescence polarization at 200 uM after 5 mins by spectrofluorometry relative to liposome without cardiolipin
[8] = system: Lipid bilayer; assay: Binding affinity to DPH-labeled liposomal membrane containing 5 to 45 mol% cholesterol assessed as increase in membrane fluidity by measuring decrease in DPH fluorescence polarization after 5 mins by spectrofluorometry; outline: as §1

Activity [1]	Activity [4]	Activity [5]	fold change (FC) [6]	fold change (FC) [7]	Activity [8]	Structure (SMILES)	Activity [2] [µM]	Activity [3] [µM]
Active	Active	Active	1.4	3.7		CCCCN1CCCC[C@H]1C(=O)Nc1c(C)cccc1C [LEVOBUPIVACAINE]	17	49
Active	Active	Active		3.7	Active	CCCCN1CCCC[C@@H]1C(=O)Nc1c(C)cccc1C		
			1			CCCN1CCCC[C@H]1C(=O)Nc1c(C)cccc1C [ROPIVACAINE]	36	64
Active	Active	Active	1.7		Active	CCCCN1CCCCC1C(=O)Nc1c(C)cccc1C (racemic) [BUPIVACAINE]	10	39
